pIC50, pKd: −log10 of the molar value. Calls of active or inactive are those of the source. Unless noted, the calls are words filed in the database; no cut-off is given here.
Tests used:
[1] = target: T1, L-lactate dehydrogenase A chain (Homo sapiens, UniProt P00338); assay: Inhibition of LDHA in human A673 cells assessed as decrease in lactate production incubated for 2 hrs by lactate oxidase-coupled fluorescence based assay; assay type: cell-based
[2] = Genotoxicity in Salmonella typhimurium by Ames test; assay type: toxicity; conditions: salmonella enterica subsp. enterica serovar typhimurium
[3] = target: L-lactate dehydrogenase B chain (Homo sapiens) (UniProt P07195); assay: Inhibition of recombinant human LDHB using sodium pyruvate as substrate preincubated for 5 mins followed by diaphorase/resazurin addition and measured after 20 mins by fluorescence based assay
[4] = target: T1, L-lactate dehydrogenase A chain; assay: Inhibition of LDHA in human MIA PaCa-2 cells assessed as decrease in lactate production incubated for 2 hrs by lactate oxidase-coupled fluorescence based assay; assay type: cell-based
[5] = tested on: MIA PaCa-2; assay: Cytotoxicity against human MIA PaCa-2 cells assessed as reduction in cell viability after 48 hrs by CellTiter-Glo assay; assay type: functional, cell-based; conditions: MIA PaCa-2, 48 h
[6] = target: Voltage-gated inwardly rectifying potassium channel KCNH2 (Homo sapiens, UniProt Q12809); assay: Inhibition of human ERG by patch clamp method; conditions: dose >10 µM
[7] = Half life in mouse liver microsomes at 1 uM in presence of NADPH by LC-MS/MS; assay type: ADME, Microsome
In short: (§1)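 Time-course stability in human or mouse liver microsomes, or mouse hepatocytes, in the presence of NADPH and UDPGA. Parent compound was monitored at five time points to derive T1/2.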

[8] = Kinetic aqueous solubility of the compound in pH 7.4 PBS buffer at 150 uM measured after 6 hrs by shake flask method; assay type: physicochemical; conditions: read-out: Kinetic_solubility
In short: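 μSOL kinetic solubility. 10 mM DMSO stocks were diluted with 1-propanol cosolvent to 150 μM final in aqueous pH 7.4 and equilibrated 6 h at room temperature. After filtration, filtrate concentration was read by UV absorbance against a 17 μM reference.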

[9] = Half life in mouse liver cytoplasm; assay type: ADME, subcellular
[10] = tested on: Cytochrome P450; assay: Induction of CYP450 (unknown origin) at 10 uM; assay type: ADME, protein assay; conditions: human
[11] = Half life in mouse plasma; assay type: ADME, cell-free
In short: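 Stability in mouse plasma was followed at five time points, with T1/2 derived from parent remaining.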

[12] = Metabolic stability in rat hepatocytes; assay type: ADME, cell-based, Hepatocyte
[13] = Protein binding in mouse plasma assessed as free fraction; assay type: ADME, cell-free
[14] = Permeability of compound at pH 7.4 incubated for 30 mins by PAMPA; assay type: ADME; conditions: pH 7.4, 0.5 h
In short: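 Stirred double-sink PAMPA with GI-tract lipid/dodecane membrane, pH 7.4 on both sides. Compound was diluted from 10 mM DMSO stock to 0.05 mM (0.5% DMSO final), with 30 min permeation at room temperature. Donor and acceptor were read by UV. Results in 10⁻⁶ cm/s.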

[15] = Half life in rat liver cytoplasm; assay type: ADME, subcellular
[16] = Permeability of compound at pH 7.4 […] incubated for 1 hr by PAMPA-BBB assay; assay type: ADME; conditions: pH 7.4, 1 h
In short: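 Double-sink PAMPA with 10% porcine brain lipid extract in phospholipid/alkane membrane. 10 mM DMSO stocks were diluted to 0.05 mM at pH 7.4 and stirred 1 h at room temperature. Donor and acceptor were quantified by UV against reference and blank. Results in 10⁻⁶ cm/s.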

[17] = Half life in human liver microsomes at 1 uM in presence of NADPH by LC-MS/MS; assay type: ADME, Microsome; in short: as §1
[18] = Volume of distribution at steady state in CD-1 mouse at 10 mg/kg, iv and measured up to 24 hrs by LC/MS-MS analysis; assay type: ADME, organism-based; conditions: in vivo
In short: (§2)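 Male CD1 mice, about 6–8 weeks old and 20–30 g, received 10 mg/kg IV in 0.1 M NaOH in PBS adjusted to pH 7–8.5, made fresh on the day of dosing. Three mice per cohort. Blood was taken from the dorsal metatarsal vein at 5, 15, 30 min and 1, 2, 4, 8, 12, 24 h into heparin tubes. Plasma was spun at 4 °C, stored at –75 °C and analysed by LC–MS/MS. For IV dosing Cmax = C0.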

[19] = species on record: Sus scrofa; assay: Inhibition of porcine heart MDH using malic acid as substrate preincubated for 10 mins followed by substrate addition and measured after 5 mins by resazurin based fluorescence based assay; conditions: time 15.0 min
[20] = tested on: Mus musculus; assay: In vivo inhibition of LDH in human A673 cells xenografted athymic nude CrTac:NCr-Foxn1nu mouse assessed as reduction in tumor LDH activity at 50 mg/kg, iv after 1 hr by NADH-based UV-VIS spectrometric method relative to control; assay type: functional, organism-based
In short: (§3)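 Female athymic nude mice carried SQ A673 flank xenografts (2 million cells) and received a single IV dose of 50 mg/kg in PBS-based vehicle. Four mice per time point were sacrificed at 1, 3, 6 and 24 h. Frozen tumor (10–50 mg) was pulverized and lysed in PBS pH 7.4 with 0.1% Triton X-100 on ice for 1 h. Cleared lysate (10–20 μg) was assayed with 10 mM pyruvate and 0.3 mM final NADH, reading NADH oxidation at 340 nm at 37 °C.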

[21] = target: T1, L-lactate dehydrogenase A chain; assay: Binding affinity to human His-tagged LDHA by SPR analysis
In short: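 SPR on a Mass-1 instrument gave K_D and k_off. Residence time τ was calculated as 1/k_off (s⁻¹).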

[22] = Half life in human liver cytoplasm; assay type: ADME, subcellular
[23] = target: T1, L-lactate dehydrogenase A chain; assay: Inhibition of LDHA in human A673 cells assessed as decrease in extracellular acidification rate at 0.5 to 5 uM preincubated for 1 hr followed by glucose/oligomycin/2-DG addition at 48 mins by seahorse XF GST based assay; assay type: cell-based; conditions: dose microM 0.5-5, time 108.0 min
In short: (§4)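 A673 cells in DMEM with 10% FBS were plated 24 h ahead, then switched to Seahorse basic DMEM with 2 mM glutamine, pH 7.4, and held 1 h at 37 °C without CO2. ECAR was recorded after inhibitor injection at increasing concentrations. At 48 min, glucose (10 mM final), oligomycin (1 μg/mL final) and 2-DG (50 mM final) were injected in sequence.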

[24] = Half life in rat liver microsomes at 1 uM in presence of NADPH by LC-MS/MS; assay type: ADME, Microsome
[25] = species on record: Homo sapiens; assay: Inhibition of LDH in human A673 cells assessed as decrease in extracellular acidification rate at 0.5 to 5 uM preincubated for 1 hr followed by subsequent injections of glucose/oligomycin at 48 mins by seahorse XF GST based assay; assay type: cell-based; conditions: dose microM 0.5-5, time 108.0 min; in short: as §4
[26] = Metabolic stability in dog hepatocytes; assay type: ADME, cell-based, Canis lupus familiaris, Hepatocyte
[27] = target: T1, L-lactate dehydrogenase A chain; assay: Inhibition of recombinant human LDHA using sodium pyruvate as substrate preincubated for 5 mins followed by diaphorase/resazurin addition and measured after 20 mins by fluorescence based assay
[28] = Cmax in CD-1 mouse at 10 mg/kg, iv and measured up to 24 hrs by LC/MS-MS analysis; assay type: ADME, organism-based; parameters: route intravenous, dose 10 mg/kg, time <=24; conditions: in vivo; in short: as §2
[29] = In vivo inhibition of LDH in human A673 cells xenografted athymic nude CrTac:NCr-Foxn1nu mouse assessed as reduction in tumor LDH activity at 50 mg/kg, iv after 6 hrs by UV-VIS spectrometric method relative to control; assay type: functional; in short: as §3
[30] = tested on: A673; assay: Cytotoxicity against human A673 cells assessed as reduction in cell viability after 48 hrs by CellTiter-Glo assay; assay type: functional, cell-based; conditions: A673, 48 h

Chain of L-lactate dehydrogenase B chain (Homo sapiens) (P07195 2-334 limits assumed): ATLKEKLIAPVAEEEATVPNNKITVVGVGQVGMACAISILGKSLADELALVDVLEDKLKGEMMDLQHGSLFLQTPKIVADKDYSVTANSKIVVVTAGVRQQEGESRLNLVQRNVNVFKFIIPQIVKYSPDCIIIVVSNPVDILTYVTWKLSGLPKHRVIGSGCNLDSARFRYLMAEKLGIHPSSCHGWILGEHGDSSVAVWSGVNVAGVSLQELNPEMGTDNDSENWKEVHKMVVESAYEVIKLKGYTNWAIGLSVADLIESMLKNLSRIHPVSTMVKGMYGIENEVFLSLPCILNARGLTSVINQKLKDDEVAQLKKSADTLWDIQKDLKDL
Chain of Voltage-gated inwardly rectifying potassium channel KCNH2 (Q12809 whole entry): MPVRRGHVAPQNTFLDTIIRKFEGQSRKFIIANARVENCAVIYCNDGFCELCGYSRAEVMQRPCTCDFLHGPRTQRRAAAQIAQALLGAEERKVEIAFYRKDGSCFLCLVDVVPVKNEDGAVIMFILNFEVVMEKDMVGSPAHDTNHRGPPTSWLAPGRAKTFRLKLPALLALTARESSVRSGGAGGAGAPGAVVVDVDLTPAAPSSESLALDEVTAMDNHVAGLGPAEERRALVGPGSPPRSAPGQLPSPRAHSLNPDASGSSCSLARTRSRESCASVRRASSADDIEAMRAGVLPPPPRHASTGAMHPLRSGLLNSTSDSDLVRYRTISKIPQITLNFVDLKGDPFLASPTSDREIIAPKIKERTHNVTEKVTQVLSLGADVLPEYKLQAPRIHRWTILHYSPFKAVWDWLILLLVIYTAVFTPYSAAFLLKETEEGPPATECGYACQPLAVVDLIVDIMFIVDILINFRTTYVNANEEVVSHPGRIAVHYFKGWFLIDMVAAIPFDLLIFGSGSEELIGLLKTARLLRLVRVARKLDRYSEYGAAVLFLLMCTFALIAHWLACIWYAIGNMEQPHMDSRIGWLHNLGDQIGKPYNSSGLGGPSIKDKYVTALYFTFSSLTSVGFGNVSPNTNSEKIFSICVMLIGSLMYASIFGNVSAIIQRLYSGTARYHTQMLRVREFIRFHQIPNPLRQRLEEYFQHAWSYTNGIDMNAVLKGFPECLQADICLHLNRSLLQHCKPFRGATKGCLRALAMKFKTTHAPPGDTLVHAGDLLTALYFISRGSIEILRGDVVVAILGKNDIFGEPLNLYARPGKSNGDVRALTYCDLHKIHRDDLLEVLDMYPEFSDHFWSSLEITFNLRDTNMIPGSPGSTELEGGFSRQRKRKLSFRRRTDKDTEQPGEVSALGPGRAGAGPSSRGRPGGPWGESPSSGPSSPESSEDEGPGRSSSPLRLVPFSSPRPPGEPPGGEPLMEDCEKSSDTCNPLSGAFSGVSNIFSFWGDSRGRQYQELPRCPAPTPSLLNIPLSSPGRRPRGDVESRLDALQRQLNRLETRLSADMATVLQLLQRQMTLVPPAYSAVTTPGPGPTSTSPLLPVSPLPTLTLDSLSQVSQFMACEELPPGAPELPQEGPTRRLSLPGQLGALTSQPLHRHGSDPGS

Row | SMILES | pIC50 [1] | Activity [2] | inhibition [3] | pIC50 [4] | pIC50 [5] | INH [6] [µM] | half-life at 1 µM [7] [h] | solubility kinetic at 6 h, 150 µM [8] [µg/mL] | half-life [9] [h] | Activity [10] | t1/2 [11] [h] | half-life [12] [h] | Fu [13] [%] | permeability [14] | half-life [15] [h] | permeability [16] | half-life at 1 µM [17] [h] | Vdss [18] [L/kg] | inhibition [19] | inhibition [20] | further results
1 | Cc1ccc(C#Cc2cccc(-c3nn(-c4nc(C(=O)O)cs4)c(CC4CC4)c3Cc3ccc(S(N)(=O)=O)c(F)c3)c2)s1 | 6.12 | Non-Toxic | Active | 6.44 | 6.46 | > 10 | > 2 | > 70 | > 2 | Not Active | > 4 | > 2.5 | 4.4 | 2.2 10^-6 cm/s | > 2 | 9.6 10^-6 cm/s | > 2 | 1.7 | inactive | Active | pKd [21]: 10.20; half-life [22]: > 2 h; inhibition [23]: Active; half-life at 1 µM [24]: > 2 h; inhibition [25]: inactive; half-life [26]: > 2.5 h; pIC50 [27]: 7.40; Cmax [28]: 33800 ng/mL; inhibition in vivo at 50 mg/kg [29]: 80%; pIC50 [30]: 6.98
2 | Cc1ccc(C#Cc2cc(-c3nn(-c4nc(C(=O)O)cs4)c(CC4CC4)c3Cc3ccc(S(N)(=O)=O)c(F)c3)ccc2F)s1 | 6.06 | Non-Toxic | Active | 6.39 | 6.59 | > 10 | > 2 | > 70 | > 2 | Not Active | > 4 | > 2.5 | 0.7 | 10.4 10^-6 cm/s | > 2 | 16 10^-6 cm/s | > 2 | 1.79 | inactive | Active | pKd [21]: 10.18; half-life [22]: > 2 h; inhibition [23]: Active; half-life at 1 µM [24]: > 2 h; inhibition [25]: inactive; half-life [26]: > 2.5 h; pIC50 [27]: 7.24; Cmax [28]: 41800 ng/mL; inhibition in vivo at 50 mg/kg [29]: 60%; pIC50 [30]: 6.92

From ChEMBL document CHEMBL4665801, “Pyrazole-Based Lactate Dehydrogenase Inhibitors with Optimized Cell Activity and Pharmacokinetic Properties” (J Med Chem, 2020)
